Assay results as given in the EternaBench riboswitch data.

System: MS2 coat protein
Assay: apparent Kd, MS2 coat protein; higher = weaker binding; RNA-MaP array
In short: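 Designed RNAs were transcribed in place on an Illumina sequencing chip from sequenced DNA templates. At room temperature and with or without input ligand, they were incubated with fluorescently labeled MS2 coat protein from 1.5 nM to 3 μM, for 0.8–1.5 h at the lowest and 10–20 min at the highest concentrations. Apparent Kd is the median of the binding-curve fits made per cluster, with designs measured on fewer than 10 clusters excluded.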

[1] = designed as: OFF switch for flavin mononucleotide, no ligand
[2] = ligand present: flavin mononucleotide, designed as: OFF switch for flavin mononucleotide
[3] = designed as: OFF switch for theophylline, no ligand
[4] = ligand present: theophylline, designed as: OFF switch for theophylline
[5] = designed as: ON switch for flavin mononucleotide, no ligand
[6] = ligand present: flavin mononucleotide, designed as: ON switch for flavin mononucleotide

Sequence	apparent Kd [1] [nM]	apparent Kd [2] [nM]	apparent Kd [5] [nM]	apparent Kd [6] [nM]	also measured
CGGGUGUAGACAGGAUAUGCAAAUAAAGGUGAAGCAGAAGGGUCACAUGAGGAUCACCCAUGUCACUAAAUUGGCGGUAUAAGA	39	159	–	–	–
CAGUGAAGAGGAUAUACAUGAGGAUCACCCAUGUACCGUGGUCCAUAUCAUAAUUCGAGUAGAAGGCUUAACCA	114	108	–	–	–
GACAGGACGACAUGAGGAUCACCCAUGUGUUAGCGUGGAUAGCAGGAUAUAUUAUUUAGACUCGGAUAGAAGGGCUCGGACCUA	18.3	14.5	–	–	–
GGAAGGACAGUUGAUACCAGUUUCAAAGGCGGUAAUCACUACAUGAGGAUCACCCAUGUCAACCCUUGGCAGCAAUAGACCGUGG	–	–	–	–	apparent Kd [3]: 18.8 nM; apparent Kd [4]: 24 nM
CGGCAUGGAACAGGAUAUGGGUAAUUCAUUUGACCAGAAGGGUUCUUCAGCAGCCGUUGCACAUGAGGAUCACCCAUGUCAUAU	–	–	29.7	10	–
UUUGAGGCAGGAUAUAACAUCUUUGACAUGAGGAUCACCCAUGUGGUGUCCCGGUUUUAAUUAGAAGGGCCAGGCU	692	727	–	–	–
CCAGCCCUUCUAGAUACCAGCUUUCAAUAUAAGACAACUCACAUGAGGAUCACCCAUGUUAGCCCUUGGCAGCUAAGAUCCACAA	–	–	–	–	apparent Kd [3]: 52.1 nM; apparent Kd [4]: 57.3 nM
AUCGGUAAAACUCAGGAUAUAGAAAUAGACACAUGAGGAUCACCCAUGUUAACUACACAAAGAAUCUAGAAGGGAGCAGGUGUCUA	–	–	78.2	44.9	–
AUAAGUAUAGGAUAUACAGGUAAGCGUUCUUACCGAUCCAGACAUGAGGAUCACCCAUGUAGAAGGAUACGUCU	8.18	7.87	–	–	–
GGAAAGUCUGAGAAGGGAUGAAGACAUGAGGAUCACCCAUGUGAAGGCCACUGGCUCCACAAGUAUCAGGAUAUCAGCAUAGCG	–	–	36.3	20.6	–
GGAUUUGAUCCAGGAUAUUAACAAUCCUCAGAUCAAAAUACAUGAGGAUCACCCAUGUACUCAAAUAAGAAGGGGAUGGCGGCC	25.7	20.5	–	–	–
UUAGCACAUGAGGAUCACCCAUGUUAGGAUAUCCGUUAAUAUCAGGCAAGGUCUGAAAGGAGAAGGAACAUGAA	35.4	67.9	–	–	–
AGAGUUAUUGAGAAGGAAACAUUGACAUGAGGAUCACCCAUGUACUUGGCUAAGGAGCCGAGUGUUUAGGAUAUCAUUCAGAUA	–	–	25.6	9.33	–
AAAUACAUGAGGAUCACCCAUGUCAAUAAUCGAGGACCGGUACGGCCGCCACUCGAUCGGCCAAGAAAAUGAAAGAUGAUCUCUA	–	–	–	–	apparent Kd (designed as: ON switch for tryptophan, no ligand): 26.9 nM; apparent Kd (ligand present: tryptophan, designed as: ON switch for tryptophan): 30.7 nM
GUCGUCACAGGAUAUACAUGAGGAUCACCCAUGUUCCCGUGUAAAUGGGUUGUGUUAGGUAGAAGGGUGCACGC	17.4	27.8	–	–	–
CAUUUACAUGAGGAUCACCCAUGUUAUUCUACCCAAGGAUAUCGGGAAAGUAGAACAAGUCGAGAAGGUGGUGCGC	–	–	29.5	25.6	–
AAGACGAAGAAGAAGGGCAUACAUGAGGAUCACCCAUGUGAAAAUGUGCUGAAAGAACAUAAAUUGCAGGAUAUUCACACAAGU	–	–	11.2	6.42	–
UUAGGGCGGUAGAAGGAGGAUUACAUGAGGAUCACCCAUGUGGCAGGAGGCGAGGCUCAGUUACCCUAGGAUAUACAUCAGGUU	24.9	21.5	–	–	–
CUAAGAUAAGAAGGAUAUAAAACAUGAGGAUCACCCAUGUAAAAGUACAUCACACUACAAAUGGAUUAGAAGGUCUUAAUAACC	10.2	8.47	–	–	–
UCUUGAGGCUAGGAUAUCAUACAUAAAAGCAACUGAGAAGGAGCCACAUGAGGAUCACCCAUGUAUCCGUUAUG	16.5	71.6	–	–	–
UUUUUAGGACAAGGAUAUUGAAUCGCACAUGAGGAUCACCCAUGUCCUCUGCAUACAGCGGACUUCAAGAAGGUGUCGACCAAU	–	–	971	832	–
GGUACUCUGUACUAACAUGAGGAUCACCCAUGUAGGCAAACUCAGGAUAUAUUGAACACACCUAGAUAGAAGGGAGUUCGUGAU	–	–	11.2	9.66	–
GCAAAUGCUGAGAAGGUGAUGAAUAACUCCUCGAUGUAACUUGACAUGAGGAUCACCCAUGUCAUCAAGGAUAUCAAAGUGAAC	9.54	16.2	–	–	–
UGCAGGCGAACAGGAUAUCACACAUGAGGAUCACCCAUGUAAACUACUUAAGAAAGGGAGCCUCGUGAGAAGGGUUUCUUUGGG	74.6	60.1	–	–	–
GGACACGAAGGAUAUACCCAAUGCCUGAGAAAACUCAUGGGACAUGAGGAUCACCCAUGUAGAAGGUCGUUAAA	558	416	–	–	–
GUGCAAAACCAGAAGGGACAUUAAAGGGUAAAGUCAGGAUAUGGCACAUGAGGAUCACCCAUGUAGACUAGACGCGUUAUUUUC	–	–	9.99	9.11	–
